# Results: ChEMBL document CHEMBL3526123, “Hepatobiliary disposition of 17-OHPC and taurocholate in fetal human hepatocytes: a comparison with adult human hepatocytes” (Drug Metab Dispos, 2013)
# Tests used:
# Hepatocyte [1] = assay: Total drug uptake in sandwich-cultured human fetal hepatocytes assessed per mg protein at 1 uM after 20 mins in absence of rifampin by liquid scintillation counting method; format: ADME, cell-based
# In short: (§1)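 Sandwich-cultured hepatocytes received 1 µM radiolabeled test compound in HBSS at 37°C, with or without cyclosporine A, verapamil or rifampin. After an ice-cold wash, efflux was started with Ca2+/Mg2+-free HBSS for 20 min. Media and lysates were counted by liquid scintillation. Total uptake is expressed as pmol/mg protein (Bradford), mean ± S.D.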
# Hepatocyte [2] = assay: Total drug uptake in sandwich-cultured human adult hepatocytes assessed per mg protein at 1 uM after 20 mins in presence of cyclosporine A by liquid scintillation counting method; format: ADME, cell-based; in short: as §1
# Hepatocyte [3] = assay: Total drug uptake in sandwich-cultured human fetal hepatocytes assessed per mg protein at 1 uM after 20 mins in absence of cyclosporine A by liquid scintillation counting method; format: ADME, cell-based; in short: as §1
# Hepatocyte [4] = assay: Total drug uptake in sandwich-cultured human fetal hepatocytes assessed per mg protein at 1 uM after 20 mins in absence of verapamil by liquid scintillation counting method; format: ADME, cell-based; in short: as §1
# Hepatocyte [5] = assay: Total drug uptake in sandwich-cultured human adult hepatocytes assessed per mg protein at 1 uM after 20 mins in absence of cyclosporine A by liquid scintillation counting method; format: ADME, cell-based; in short: as §1
# Hepatocyte [6] = assay: Total drug uptake in sandwich-cultured human adult hepatocytes assessed per mg protein at 1 uM after 20 mins in absence of verapamil by liquid scintillation counting method; format: ADME, cell-based; in short: as §1
# Hepatocyte [7] = assay: Total drug uptake in sandwich-cultured human fetal hepatocytes assessed per mg protein at 1 uM after 20 mins in presence of cyclosporine A by liquid scintillation counting method; format: ADME, cell-based; in short: as §1
# Hepatocyte [8] = assay: Total drug uptake in sandwich-cultured human fetal hepatocytes assessed per mg protein at 1 uM after 20 mins in presence of rifampin by liquid scintillation counting method; format: ADME, cell-based; in short: as §1
# Hepatocyte [9] = assay: Total drug uptake in sandwich-cultured human adult hepatocytes assessed per mg protein at 1 uM after 20 mins in absence of rifampin by liquid scintillation counting method; format: ADME, cell-based; in short: as §1
# Hepatocyte [10] = assay: Total drug uptake in sandwich-cultured human fetal hepatocytes assessed per mg protein at 1 uM after 20 mins in presence of verapamil by liquid scintillation counting method; format: ADME, cell-based; in short: as §1
# Hepatocyte [11] = assay: Total drug uptake in sandwich-cultured human adult hepatocytes assessed per mg protein at 1 uM after 20 mins in presence of verapamil by liquid scintillation counting method; format: ADME, cell-based; in short: as §1
# Hepatocyte [12] = assay: Total drug uptake in sandwich-cultured human adult hepatocytes assessed per mg protein at 1 uM after 20 mins in presence of rifampin by liquid scintillation counting method; format: ADME, cell-based; in short: as §1
# Hepatocyte [13] = assay: Drug accumulation in sandwich-cultured human fetal hepatocytes assessed per mg protein under Ca2+/Mg2+ free conditions; format: ADME, cell-based
# Hepatocyte [14] = assay: Drug uptake in sandwich-cultured human fetal hepatocytes at 1 uM after 20 mins in presence of cold media at 4 degC by liquid scintillation counting method; format: ADME, cell-based
# Bile salt export pump [15] = target: T1, Bile salt export pump (Homo sapiens, UniProt O95342); assay: Inhibition of ABCB11-mediated taurocholate efflux in sandwich-cultured human fetal hepatocytes at 0.5 to 10 uM; format: ADME, cell-based, Hepatocyte
# In short: (§2)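 Sandwich-cultured hepatocytes (Matrigel overlay) were given 1 µM [3H]taurocholic acid in standard HBSS at 37°C, with or without increasing 17-OHPC or cyclosporine A (40 µM, positive control). Efflux was run in standard versus Ca2+/Mg2+-free HBSS, with inhibitor present. Canalicular efflux is the buffer difference, set to 100% in controls. Uptake was from scintillation counts normalized to Bradford protein. Triplicates; fetal n = 4, adult n = 6.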
# Hepatocyte [16] = assay: Drug accumulation in sandwich-cultured human adult hepatocytes assessed per mg protein under Ca2+/Mg2+ conditions; format: ADME, cell-based
# Bile salt export pump [17] = target: T1, Bile salt export pump; assay: Inhibition of ABCB11-mediated taurocholate total uptake in sandwich-cultured human adult hepatocytes at >50 uM; format: ADME, cell-based, Hepatocyte; in short: as §2
# Hepatocyte [18] = assay: Drug excretion in sandwich-cultured human fetal hepatocytes assessed as mean biliary index; format: ADME, cell-based
# In short: (§3)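 Sandwich-cultured hepatocytes (Matrigel overlay, 0.233 mg/ml) were rinsed twice and equilibrated 10 min at 37°C in standard or Ca2+/Mg2+-free HBSS. 1 µM [3H]taurocholate or [3H]17-OHPC in standard HBSS was then added. Accumulation was measured by scintillation counting and normalized to Bradford protein. BEI = (accumulation with Ca/Mg − accumulation without)/accumulation with Ca/Mg × 100. Reported as mean ± S.D. across cultures.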
# Hepatocyte [19] = assay: Drug accumulation in sandwich-cultured human fetal hepatocytes assessed per mg protein under Ca2+/Mg2+ conditions; format: ADME, cell-based
# Bile salt export pump [20] = target: T1, Bile salt export pump; assay: Inhibition of ABCB11-mediated taurocholate efflux in sandwich-cultured human adult hepatocytes at 5 to 100 uM; format: ADME, cell-based, Hepatocyte; in short: as §2
# Hepatocyte [21] = assay: Drug uptake in sandwich-cultured human adult hepatocytes at 1 uM after 20 mins in presence of cold media at 4 degC by liquid scintillation counting method; format: ADME, cell-based
# In short: (§4)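 Sandwich-cultured hepatocytes were loaded for 20 min in standard HBSS containing 1 µM 17-OHPC and 1 µM TCA, at 37°C or at 4°C. Cells were washed ice-cold, and efflux was started with Ca2+/Mg2+-free HBSS at the matching temperature. Media and lysates were counted by liquid scintillation and normalized to protein. Triplicate treatments.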
# [22] = Cmax in adult human plasma; format: ADME, cell-free
# Hepatocyte [23] = assay: Drug uptake in sandwich-cultured human fetal hepatocytes at 1 uM after 20 mins in presence of warm media at 37 degC by liquid scintillation counting method; format: ADME, cell-based
# Hepatocyte [24] = assay: Drug accumulation in sandwich-cultured human adult hepatocytes assessed per mg protein under Ca2+/Mg2+ free conditions; format: ADME, cell-based
# Hepatocyte [25] = assay: Drug excretion in sandwich-cultured human adult hepatocytes assessed as mean biliary index; format: ADME, cell-based; in short: as §3
# Hepatocyte [26] = assay: Drug uptake in sandwich-cultured human adult hepatocytes at 1 uM after 20 mins in presence of warm media at 37 degC by liquid scintillation counting method; format: ADME, cell-based; in short: as §4
# Bile salt export pump [27] = target: T1, Bile salt export pump; assay: Inhibition of ABCB11-mediated taurocholate total uptake in sandwich-cultured human fetal hepatocytes at >0.5 uM; format: ADME, cell-based, Hepatocyte; in short: as §2
# T1 sequence (O95342 whole entry): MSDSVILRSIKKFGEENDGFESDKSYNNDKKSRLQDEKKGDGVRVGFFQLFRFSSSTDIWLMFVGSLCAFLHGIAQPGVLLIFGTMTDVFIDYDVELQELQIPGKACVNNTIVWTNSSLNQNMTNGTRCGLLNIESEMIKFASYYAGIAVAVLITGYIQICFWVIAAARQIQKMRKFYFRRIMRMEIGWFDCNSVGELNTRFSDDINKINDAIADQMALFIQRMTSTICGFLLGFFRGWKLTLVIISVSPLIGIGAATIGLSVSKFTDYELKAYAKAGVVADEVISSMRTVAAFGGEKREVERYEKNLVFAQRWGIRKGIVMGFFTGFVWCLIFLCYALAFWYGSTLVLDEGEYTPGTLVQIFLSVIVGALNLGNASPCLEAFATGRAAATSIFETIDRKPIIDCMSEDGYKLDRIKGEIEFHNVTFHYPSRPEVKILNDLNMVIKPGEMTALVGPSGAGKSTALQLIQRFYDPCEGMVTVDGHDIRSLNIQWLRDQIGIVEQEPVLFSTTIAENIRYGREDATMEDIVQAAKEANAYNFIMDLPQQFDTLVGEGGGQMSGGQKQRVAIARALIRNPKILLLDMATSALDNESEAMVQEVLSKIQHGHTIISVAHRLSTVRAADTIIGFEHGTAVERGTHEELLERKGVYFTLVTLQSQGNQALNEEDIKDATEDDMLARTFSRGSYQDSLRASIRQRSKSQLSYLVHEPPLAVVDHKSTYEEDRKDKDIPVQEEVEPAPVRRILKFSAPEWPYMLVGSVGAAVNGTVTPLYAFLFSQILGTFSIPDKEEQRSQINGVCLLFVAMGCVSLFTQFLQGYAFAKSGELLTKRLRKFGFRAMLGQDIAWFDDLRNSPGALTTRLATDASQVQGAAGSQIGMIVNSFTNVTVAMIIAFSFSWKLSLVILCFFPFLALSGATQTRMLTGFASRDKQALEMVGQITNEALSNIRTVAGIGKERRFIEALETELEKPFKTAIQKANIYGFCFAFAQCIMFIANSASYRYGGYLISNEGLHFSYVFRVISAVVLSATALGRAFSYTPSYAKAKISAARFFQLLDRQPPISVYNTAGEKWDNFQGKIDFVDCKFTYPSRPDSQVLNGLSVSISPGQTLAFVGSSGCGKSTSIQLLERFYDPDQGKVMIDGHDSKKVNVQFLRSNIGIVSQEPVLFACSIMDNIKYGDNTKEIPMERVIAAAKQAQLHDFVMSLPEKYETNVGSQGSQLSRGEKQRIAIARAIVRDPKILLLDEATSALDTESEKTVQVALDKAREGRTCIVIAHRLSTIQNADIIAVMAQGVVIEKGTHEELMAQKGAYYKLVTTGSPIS
smiles,measurement,setting,value
[3H]C1C2=CC(=O)C([3H])C([3H])[C@]2(C)[C@H]2CC[C@@]3(C)[C@@H](CC[C@]3(O[14C](=O)CCCCC)C(C)=O)[C@@H]2C1[3H] (some centres undefined),Drug uptake,Hepatocyte [1],267 pmol
same,Drug uptake,Hepatocyte [2],494 pmol
same,Drug uptake,Hepatocyte [3],284 pmol
same,Drug uptake,Hepatocyte [4],263 pmol
same,Drug uptake,Hepatocyte [5],476 pmol
same,Drug uptake,Hepatocyte [6],341 pmol
same,Drug uptake,Hepatocyte [7],304 pmol
same,Drug uptake,Hepatocyte [8],241 pmol
same,Drug uptake,Hepatocyte [9],611 pmol
same,Drug uptake,Hepatocyte [10],281 pmol
same,Drug uptake,Hepatocyte [11],347 pmol
same,Drug uptake,Hepatocyte [12],565 pmol
CCCCCC(=O)O[C@]1(C(C)=O)CC[C@H]2[C@@H]3CCC4=CC(=O)CC[C@]4(C)[C@H]3CC[C@@]21C [HYDROXYPROGESTERONE CAPROATE],Drug uptake,Hepatocyte [13],294 pmol
same,Drug uptake,Hepatocyte [14],Not Active
same,inhibition (INH),Bile salt export pump [15],Active
same,Drug uptake,Hepatocyte [16],680 pmol
same,inhibition (INH),Bile salt export pump [17],Active
same,Drug excretion,Hepatocyte [18],7%
same,Drug uptake,Hepatocyte [19],320 pmol
same,inhibition (INH),Bile salt export pump [20],Active
same,Drug uptake,Hepatocyte [21],Not Active
same,Cmax,[22],70 nM
same,Drug uptake,Hepatocyte [23],Active
same,Drug uptake,Hepatocyte [24],628 pmol
same,Drug excretion,Hepatocyte [25],6.2%
same,Cmax,Cmax in human cord blood,20 nM
same,Drug uptake,Hepatocyte [26],Active
same,inhibition (INH),Bile salt export pump [27],Active
C[C@H](CCC(=O)NCCS(=O)(=O)O)[C@H]1CC[C@H]2[C@@H]3[C@H](O)C[C@@H]4C[C@H](O)CC[C@]4(C)[C@H]3C[C@H](O)[C@]12C [TAUROCHOLIC ACID],Drug uptake,Hepatocyte [13],23 pmol
same,Drug uptake,Hepatocyte [14],Not Active
same,Drug uptake,Hepatocyte [16],85 pmol
same,Drug uptake,Hepatocyte [19],34 pmol
same,Drug uptake,Hepatocyte [23],Active
same,Drug uptake,Hepatocyte [24],21 pmol
